According to ChEMBL document CHEMBL4350961, “Discovery of Pyrrolo[3,2- d]pyrimidin-4-one Derivatives as a New Class of Potent and Cell-Active Inhibitors of P300/CBP-Associated Factor Bromodomain” (J Med Chem, 2019):
Calls of active or inactive are those of the source.

Assays:
[1] = target: Tyrosine-protein kinase FRK (Homo sapiens) (UniProt P42685); experiment: Inhibition of human PTK5 (218 to end residues) using GGEEEEYFELVKKKK as substrate measured after 40 mins in presence of [gamma33P]ATP by scintillation counting method
Procedure, shortened: (§1)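 Kinase panel of 422 kinases screened by Eurofins KinaseProfiler at a single test-compound concentration of 10 µM.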

[2] = target: Bromodomain-containing protein 1 (Homo sapiens) (UniProt O95696); experiment: Binding affinity to human partial length BRD1 (E556 to A688 residues) expressed in bacterial expression system at 1 uM by BROMOscan assay
Procedure, shortened: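 BROMOscan bromodomain cross-screen run by an outside service, compound at 1 µM against 32 recombinant bromodomains. Binding given as percent of control.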

[3] = target: Calcium/calmodulin-dependent protein kinase type 1D (Homo sapiens) (UniProt Q8IU85); experiment: Inhibition of recombinant full-length human CaMK1delta at 10 uM using calmodulin as substrate measured after 40 mins in presence of [gamma33P]ATP by scintillation counting method
Sequence of Calcium/calmodulin-dependent protein kinase type 1D (Homo sapiens) (Q8IU85 whole entry, looked up, the tested form may be a part): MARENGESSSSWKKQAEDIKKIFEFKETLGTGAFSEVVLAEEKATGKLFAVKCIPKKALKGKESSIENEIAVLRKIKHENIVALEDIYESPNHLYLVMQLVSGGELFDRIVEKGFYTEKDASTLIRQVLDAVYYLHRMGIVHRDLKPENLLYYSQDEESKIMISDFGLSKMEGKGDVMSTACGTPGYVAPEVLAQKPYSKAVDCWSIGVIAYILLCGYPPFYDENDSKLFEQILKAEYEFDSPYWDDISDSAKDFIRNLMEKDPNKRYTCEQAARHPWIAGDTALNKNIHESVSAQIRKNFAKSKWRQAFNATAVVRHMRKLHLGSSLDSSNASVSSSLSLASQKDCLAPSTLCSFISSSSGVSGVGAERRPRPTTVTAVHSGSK

[4] = target: Calcium/calmodulin-dependent protein kinase type II subunit beta (Homo sapiens) (UniProt Q13554); experiment: Inhibition of recombinant full-length human CaMK2beta (1 to 315 residues) at 10 uM using calmodulin as substrate measured after 40 mins in presence of [gamma33P]ATP by scintillation counting method
Sequence of Calcium/calmodulin-dependent protein kinase type II subunit beta (Homo sapiens) (Q13554 whole entry, the tested form may be a part): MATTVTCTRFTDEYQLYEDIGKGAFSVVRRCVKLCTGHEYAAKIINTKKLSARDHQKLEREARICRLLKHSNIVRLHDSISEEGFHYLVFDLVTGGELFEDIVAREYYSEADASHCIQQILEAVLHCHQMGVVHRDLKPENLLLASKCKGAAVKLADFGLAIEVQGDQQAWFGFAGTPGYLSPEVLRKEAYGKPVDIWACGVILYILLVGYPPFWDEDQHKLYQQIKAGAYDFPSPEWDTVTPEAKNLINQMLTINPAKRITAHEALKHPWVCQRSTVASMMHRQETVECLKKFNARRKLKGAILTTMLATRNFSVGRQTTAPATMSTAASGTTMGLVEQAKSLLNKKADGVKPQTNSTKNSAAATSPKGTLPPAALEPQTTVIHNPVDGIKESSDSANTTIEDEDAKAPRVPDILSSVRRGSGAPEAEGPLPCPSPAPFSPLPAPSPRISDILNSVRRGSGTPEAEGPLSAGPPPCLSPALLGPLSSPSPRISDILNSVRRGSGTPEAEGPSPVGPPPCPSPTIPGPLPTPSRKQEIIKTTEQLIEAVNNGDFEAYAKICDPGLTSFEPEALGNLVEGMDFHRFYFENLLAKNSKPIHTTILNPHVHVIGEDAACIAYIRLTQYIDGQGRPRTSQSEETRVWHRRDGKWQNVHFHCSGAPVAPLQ

[5] = target: Calcium/calmodulin-dependent protein kinase kinase 1 (Homo sapiens) (UniProt Q8N5S9); experiment: Inhibition of recombinant full-length human CAMKk1 at 10 uM using calmodulin as substrate measured after 40 mins in presence of [gamma33P]ATP by scintillation counting method
[6] = species: Homo sapiens; experiment: Inhibition of recombinant human EphB2 A848S/ K918E mutant (560 to end residues) at 10 uM using KTFCGTPEYLAPEVRREPRILSEEEQEMFRDFDYIADWC as substrate measured after 40 mins in presence of [gamma33P]ATP by scintillation counting method
[7] = test system: Receptor-type tyrosine-protein kinase FLT3 (Homo sapiens), P36888 [D835Y]; experiment: Inhibition of recombinant human Flt3 D835Y mutant (564 to end residues) at 10 uM using EAIYAAPFAKKK as substrate measured after 40 mins in presence of [gamma33P]ATP by scintillation counting method
[8] = target: LIM domain kinase 1 (Homo sapiens) (UniProt P53667); experiment: Inhibition of recombinant human LIMK1 (285 to 638 residues) at 10 uM using cofilin as substrate measured after 40 mins in presence of [gamma33P]ATP by scintillation counting method
[9] = target: Dual specificity mitogen-activated protein kinase kinase 6 (Homo sapiens) (UniProt P52564); experiment: Inhibition of recombinant human MKK6 (4 to end residues) at 10 uM using unactive SAPK2a as substrate measured after 40 mins in presence of [gamma33P]ATP by scintillation counting method
Sequence of Dual specificity mitogen-activated protein kinase kinase 6 (Homo sapiens) (P52564 whole entry): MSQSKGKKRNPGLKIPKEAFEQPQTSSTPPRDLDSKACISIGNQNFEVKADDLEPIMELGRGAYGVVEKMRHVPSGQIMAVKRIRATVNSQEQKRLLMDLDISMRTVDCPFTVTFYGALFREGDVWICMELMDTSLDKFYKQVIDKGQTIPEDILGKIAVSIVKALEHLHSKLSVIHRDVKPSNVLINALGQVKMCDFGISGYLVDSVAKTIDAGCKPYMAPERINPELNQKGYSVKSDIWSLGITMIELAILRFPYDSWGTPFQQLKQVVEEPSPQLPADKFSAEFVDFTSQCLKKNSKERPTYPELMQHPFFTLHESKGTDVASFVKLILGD

[10] = target: Mitogen-activated protein kinase kinase kinase 11 (Homo sapiens) (UniProt Q16584); experiment: Inhibition of human MLK3 at 10 uM by radiometric method; procedure, shortened: as §1
[11] = target: MAPK/MAK/MRK overlapping kinase (Homo sapiens) (UniProt Q9UQ07); experiment: Inhibition of recombinant human MOK (1 to 343 residues) at 10 uM using RSRSRSRSRSRSRSR as substrate measured after 40 mins in presence of [gamma33P]ATP by scintillation counting method
[12] = target: Serine/threonine-protein kinase 3 (Homo sapiens) (UniProt Q13188); experiment: Inhibition of recombinant full-length human MST2 (2 to end residues) at 10 uM using myelin basic protein as substrate measured after 40 mins in presence of [gamma33P]ATP by scintillation counting method
Sequence of Serine/threonine-protein kinase 3 (Homo sapiens) (Q13188 whole entry, the tested form may be a part): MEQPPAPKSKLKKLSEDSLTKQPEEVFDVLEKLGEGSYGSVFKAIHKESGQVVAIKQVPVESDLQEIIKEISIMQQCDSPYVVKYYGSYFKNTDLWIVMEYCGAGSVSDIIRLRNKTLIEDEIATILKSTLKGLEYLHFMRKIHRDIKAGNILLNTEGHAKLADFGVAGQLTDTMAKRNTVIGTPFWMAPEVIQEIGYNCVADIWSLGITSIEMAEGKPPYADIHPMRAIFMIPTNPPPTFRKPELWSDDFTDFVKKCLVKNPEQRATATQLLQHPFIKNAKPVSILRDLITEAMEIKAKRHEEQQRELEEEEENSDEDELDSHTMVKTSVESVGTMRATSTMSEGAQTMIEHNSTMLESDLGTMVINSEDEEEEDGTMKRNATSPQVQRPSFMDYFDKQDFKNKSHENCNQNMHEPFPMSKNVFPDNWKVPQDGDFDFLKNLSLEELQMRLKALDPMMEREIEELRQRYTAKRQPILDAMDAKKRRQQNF

[13] = target: Serine/threonine-protein kinase 24 (Homo sapiens) (UniProt Q9Y6E0); experiment: Inhibition of recombinant human MST3 (1 to 304 residues) at 10 uM using ERMRPRKRQGSVRRRV as substrate measured after 40 mins in presence of [gamma33P]ATP by scintillation counting method
[14] = test system: Protein kinase C eta type (Homo sapiens), P24723 [UNDEFINED MUTATION]; experiment: Inhibition of recombinant human PKCeta V108L/G109R/L392Q mutant (2 to end residues) at 10 uM using ERMRPRKRQGSVRRRV as substrate measured after 40 mins in presence of [gamma33P]ATP by scintillation counting method
[15] = target: Serine/threonine-protein kinase N2 (Homo sapiens) (UniProt Q16513); experiment: Inhibition of human PRK2 (501 to end residues) using AKRRRLSSLRA as substrate measured after 40 mins in presence of [gamma33P]ATP by scintillation counting method; procedure, shortened: as §1
[16] = target: Receptor-interacting serine/threonine-protein kinase 1 (Homo sapiens) (UniProt Q13546); experiment: Inhibition of human RIPK1 (8 to 322 residues) using myelin basic protein as substrate measured after 120 mins in presence of [gamma33P]ATP by scintillation counting method; procedure, shortened: as §1
[17] = target: Macrophage-stimulating protein receptor (Homo sapiens) (UniProt Q04912); experiment: Inhibition of human Ron (983 to end residues) using GGMEDIYFEFMGGKKK as substrate measured after 40 mins in presence of [gamma33P]ATP by scintillation counting method; procedure, shortened: as §1
Sequence of Macrophage-stimulating protein receptor (Homo sapiens) (Q04912 25-304 limits assumed): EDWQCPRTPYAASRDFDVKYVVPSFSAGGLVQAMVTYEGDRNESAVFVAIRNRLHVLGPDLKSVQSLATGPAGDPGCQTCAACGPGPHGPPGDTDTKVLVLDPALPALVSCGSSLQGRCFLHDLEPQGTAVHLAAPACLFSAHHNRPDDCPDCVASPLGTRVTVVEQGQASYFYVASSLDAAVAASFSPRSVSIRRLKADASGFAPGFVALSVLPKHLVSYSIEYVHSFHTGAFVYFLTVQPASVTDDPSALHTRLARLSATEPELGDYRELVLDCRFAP
Sequence of Macrophage-stimulating protein receptor (Homo sapiens) (Q04912 310-1400 limits assumed): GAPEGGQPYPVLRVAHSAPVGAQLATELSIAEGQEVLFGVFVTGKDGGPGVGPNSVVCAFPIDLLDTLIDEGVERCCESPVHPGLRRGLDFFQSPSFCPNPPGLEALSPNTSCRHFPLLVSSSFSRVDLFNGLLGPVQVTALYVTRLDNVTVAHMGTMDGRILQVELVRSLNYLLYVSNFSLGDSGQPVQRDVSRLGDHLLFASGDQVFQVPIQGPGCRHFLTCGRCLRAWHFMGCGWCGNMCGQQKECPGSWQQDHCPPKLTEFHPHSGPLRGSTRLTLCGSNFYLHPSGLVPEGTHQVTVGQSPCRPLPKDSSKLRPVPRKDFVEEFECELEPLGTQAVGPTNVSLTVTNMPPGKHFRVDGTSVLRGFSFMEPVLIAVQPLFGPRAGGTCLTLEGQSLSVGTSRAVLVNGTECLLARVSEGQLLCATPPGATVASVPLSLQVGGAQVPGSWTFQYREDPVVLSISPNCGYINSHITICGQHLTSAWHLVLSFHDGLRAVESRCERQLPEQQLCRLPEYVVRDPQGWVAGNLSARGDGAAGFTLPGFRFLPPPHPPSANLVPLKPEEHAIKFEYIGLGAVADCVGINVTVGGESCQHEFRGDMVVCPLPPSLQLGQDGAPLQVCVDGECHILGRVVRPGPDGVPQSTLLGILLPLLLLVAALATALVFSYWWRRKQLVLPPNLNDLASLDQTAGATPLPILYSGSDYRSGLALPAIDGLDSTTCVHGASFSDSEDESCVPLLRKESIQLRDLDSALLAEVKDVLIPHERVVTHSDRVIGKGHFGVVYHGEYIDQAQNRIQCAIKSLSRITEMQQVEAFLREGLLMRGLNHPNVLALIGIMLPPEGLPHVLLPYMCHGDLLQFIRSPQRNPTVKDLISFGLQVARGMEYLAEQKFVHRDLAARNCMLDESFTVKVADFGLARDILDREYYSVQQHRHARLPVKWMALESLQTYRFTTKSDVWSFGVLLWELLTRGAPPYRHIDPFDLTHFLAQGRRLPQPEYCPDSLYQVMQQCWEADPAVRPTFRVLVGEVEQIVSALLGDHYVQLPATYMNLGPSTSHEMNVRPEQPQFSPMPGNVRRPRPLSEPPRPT

[18] = target: Tyrosine-protein kinase receptor TYRO3 (Homo sapiens) (UniProt Q06418); experiment: Inhibition of human RSE (451 to end residues) using KVEKIGEGTYGVVYK as substrate measured after 40 mins in presence of [gamma33P]ATP by scintillation counting method; procedure, shortened: as §1
Sequence of Tyrosine-protein kinase receptor TYRO3 (Homo sapiens) (Q06418 whole entry): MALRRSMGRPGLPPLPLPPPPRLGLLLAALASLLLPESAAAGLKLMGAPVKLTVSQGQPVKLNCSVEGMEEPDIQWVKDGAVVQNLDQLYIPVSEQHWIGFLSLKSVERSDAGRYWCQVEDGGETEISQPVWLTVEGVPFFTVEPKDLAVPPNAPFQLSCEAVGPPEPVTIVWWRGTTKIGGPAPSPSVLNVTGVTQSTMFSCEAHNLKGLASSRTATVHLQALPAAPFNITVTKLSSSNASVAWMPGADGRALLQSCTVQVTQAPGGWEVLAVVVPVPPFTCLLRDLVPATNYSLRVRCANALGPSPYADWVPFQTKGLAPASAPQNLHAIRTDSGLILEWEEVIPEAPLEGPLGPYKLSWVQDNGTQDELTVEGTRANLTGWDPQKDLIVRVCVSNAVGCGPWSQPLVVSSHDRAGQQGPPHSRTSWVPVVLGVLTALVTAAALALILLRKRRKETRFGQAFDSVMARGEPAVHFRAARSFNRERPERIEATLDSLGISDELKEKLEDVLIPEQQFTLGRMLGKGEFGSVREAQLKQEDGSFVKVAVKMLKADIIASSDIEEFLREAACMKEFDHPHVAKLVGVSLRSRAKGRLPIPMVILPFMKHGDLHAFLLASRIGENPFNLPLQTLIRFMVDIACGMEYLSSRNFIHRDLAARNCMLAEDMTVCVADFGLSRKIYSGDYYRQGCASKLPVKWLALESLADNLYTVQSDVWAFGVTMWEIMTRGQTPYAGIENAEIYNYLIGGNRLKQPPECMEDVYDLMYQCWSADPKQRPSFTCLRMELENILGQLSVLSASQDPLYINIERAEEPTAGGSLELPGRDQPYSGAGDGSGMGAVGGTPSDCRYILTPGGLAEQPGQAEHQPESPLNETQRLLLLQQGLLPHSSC

[19] = target: Serine/threonine-protein kinase 32B (Homo sapiens) (UniProt Q9NY57); experiment: Inhibition of recombinant full-length human STK32B at 10 uM using casein as substrate measured after 120 mins in presence of [gamma33P]ATP by scintillation counting method
[20] = target: Serine/threonine-protein kinase WNK1 (Homo sapiens) (UniProt Q9H4A3); experiment: Inhibition of human WNK1 (1 to 491 residues) using myelin basic protein as substrate measured after 120 mins in presence of [gamma33P]ATP by scintillation counting method
[21] = target: Death-associated protein kinase 3 (Homo sapiens) (UniProt O43293); experiment: Inhibition of human ZIPK (1 to 290 residues) using KKLNRTLSFAEPG as substrate measured after 40 mins in presence of [gamma33P]ATP by scintillation counting method
[22] = target: Serine/threonine-protein kinase 33 (Homo sapiens) (UniProt Q9BYT3); experiment: Inhibition of recombinant full-length human STK33 at 10 uM using myelin basic protein as substrate measured after 40 mins in presence of [gamma33P]ATP by scintillation counting method
Sequence of Serine/threonine-protein kinase 33 (Homo sapiens) (Q9BYT3 whole entry, looked up): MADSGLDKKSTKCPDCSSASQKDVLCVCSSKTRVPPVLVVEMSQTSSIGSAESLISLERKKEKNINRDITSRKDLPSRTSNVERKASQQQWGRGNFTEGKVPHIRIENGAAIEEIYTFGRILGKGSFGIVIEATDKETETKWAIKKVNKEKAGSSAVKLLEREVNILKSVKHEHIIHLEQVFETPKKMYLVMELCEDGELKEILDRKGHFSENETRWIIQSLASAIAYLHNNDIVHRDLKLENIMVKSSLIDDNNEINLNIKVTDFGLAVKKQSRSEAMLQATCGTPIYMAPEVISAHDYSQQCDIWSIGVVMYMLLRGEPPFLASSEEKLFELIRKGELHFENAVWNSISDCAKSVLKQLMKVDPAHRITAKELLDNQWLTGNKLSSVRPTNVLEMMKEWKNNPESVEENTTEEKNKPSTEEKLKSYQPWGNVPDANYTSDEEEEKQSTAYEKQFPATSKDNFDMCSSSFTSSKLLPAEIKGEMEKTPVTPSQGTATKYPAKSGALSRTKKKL

CN1C[C@H](Nc2nc3cc[nH]c3c(=O)n2C)C[C@H](c2ccc3c(c2)OCCO3)C1
inactive: inhibition [1] | Activity [2] | inhibition [3] | inhibition [4] | inhibition [5] | inhibition [6] | inhibition [7] | inhibition [8] | inhibition [9] | inhibition [10] | inhibition [11] | inhibition [12] | inhibition [13] | inhibition [14] | inhibition [15] | inhibition [16] | inhibition [17] | inhibition [18] | inhibition [19] | inhibition [20] | inhibition [21] | inhibition [22]
